Measured values taken from ChEMBL document CHEMBL2346641, “Discovery of disubstituted piperidines and homopiperidines as potent dual NK1 receptor antagonists-serotonin reuptake transporter inhibitors for the treatment of depression” (Bioorg Med Chem, 2013).
Active and inactive are the calls of the source.

Experiments:
Substance-K receptor = target: T1, Substance-K receptor (Homo sapiens, UniProt P21452); assay: Inhibition of NK2 receptor (unknown origin)
T1 sequence (P21452 whole entry): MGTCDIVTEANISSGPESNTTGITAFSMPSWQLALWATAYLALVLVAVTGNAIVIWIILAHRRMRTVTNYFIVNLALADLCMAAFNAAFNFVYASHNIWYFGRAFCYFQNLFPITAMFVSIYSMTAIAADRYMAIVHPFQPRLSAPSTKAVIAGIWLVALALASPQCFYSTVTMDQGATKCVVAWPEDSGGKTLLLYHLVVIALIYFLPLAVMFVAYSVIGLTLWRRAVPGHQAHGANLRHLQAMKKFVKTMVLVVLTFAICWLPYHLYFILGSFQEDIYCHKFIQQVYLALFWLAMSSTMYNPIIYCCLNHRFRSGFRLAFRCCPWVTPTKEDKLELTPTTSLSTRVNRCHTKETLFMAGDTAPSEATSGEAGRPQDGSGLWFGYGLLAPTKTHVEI

[1] = Ratio of drug level in brain to serum in gerbil at 30 mg/kg, ip after 36 mins; format: ADME, organism-based; design: dose 30 mg/kg, route intraperitoneal; settings: gerbillinae
Method in brief: (§1)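 Gerbils given single IP dose in 100% PEG-400 (0.1–30 mg/kg); brain and serum sampled 36 min post-dose, matching the interval from dosing to end of forced swim test. Drug concentrations (nM) measured in each matrix and brain-to-serum ratio calculated; mean of n = 3 with SD.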

Gerbillinae [2] = assay: Toxicity in gerbil assessed as behavioral change measuring spontaneous locomotor activity at 0.1 to 1 mg/kg, ip after 30 mins relative to vehicle-treated control; format: organism-based; design: dose 0.1-1 mg/kg, route intraperitoneal; settings: in vivo, 0.5 h
[3] = Drug uptake in gerbil serum at 3 mg/kg, ip after 36 mins; format: ADME, organism-based; design: dose 3 mg/kg, route intraperitoneal; settings: gerbillinae, read-out: Drug uptake
Method in brief: (§2)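 Gerbils given IP doses as a solution in 100% PEG-400. Brain and serum sampled 36 min post-injection, covering the time from dosing to the end of the behavioral test. Values are means (n = 3) with SD.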

[4] = Drug uptake in gerbil serum at 0.1 mg/kg, ip after 36 mins; format: ADME, organism-based; design: dose 0.1 mg/kg, route intraperitoneal; settings: gerbillinae, read-out: Drug uptake; method in brief: as §2
[5] = target: Histamine H1 receptor (Homo sapiens) (UniProt P35367); assay: Inhibition of histamine H1 receptor (unknown origin) at 10 uM
Method in brief: (§3)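 Screened at 10 µM in a commercial panel of over 70 receptors. Significance threshold set at ≥50% inhibition.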

[6] = target: T2, 5-hydroxytryptamine receptor 2C (Homo sapiens, UniProt P28335); assay: Inhibition of 5HT2C receptor (unknown origin)
T2 sequence (P28335 whole entry): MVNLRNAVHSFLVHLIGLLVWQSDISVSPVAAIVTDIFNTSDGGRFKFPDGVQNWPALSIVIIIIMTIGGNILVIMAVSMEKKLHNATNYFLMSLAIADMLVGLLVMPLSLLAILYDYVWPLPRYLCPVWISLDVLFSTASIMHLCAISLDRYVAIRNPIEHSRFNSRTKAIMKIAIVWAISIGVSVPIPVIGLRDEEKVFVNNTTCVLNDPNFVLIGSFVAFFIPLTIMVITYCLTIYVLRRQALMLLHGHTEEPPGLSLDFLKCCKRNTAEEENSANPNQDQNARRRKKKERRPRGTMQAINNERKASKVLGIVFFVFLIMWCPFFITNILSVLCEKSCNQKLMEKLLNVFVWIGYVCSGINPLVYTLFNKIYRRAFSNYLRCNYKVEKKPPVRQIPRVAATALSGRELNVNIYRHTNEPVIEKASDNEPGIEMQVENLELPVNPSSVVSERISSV

[7] = Drug uptake in gerbil serum at 10 mg/kg, ip after 36 mins; format: ADME, organism-based; design: dose 10 mg/kg, route intraperitoneal; settings: gerbillinae, read-out: Drug uptake; method in brief: as §2
[8] = Drug uptake in gerbil serum at 1 mg/kg, ip after 36 mins; format: ADME, organism-based; design: dose 1 mg/kg, route intraperitoneal; settings: gerbillinae, read-out: Drug uptake; method in brief: as §2
[9] = Drug uptake in gerbil brain at 0.3 mg/kg, ip after 36 mins; format: ADME, organism-based; design: dose 0.3 mg/kg, route intraperitoneal; settings: gerbillinae, read-out: Drug uptake; method in brief: as §2
[10] = target: T3, 5-hydroxytryptamine receptor 2B (Homo sapiens, UniProt P41595); settings: 10 uM
[11] = Ratio of drug level in brain to serum in gerbil at 3 mg/kg, ip after 36 mins; format: ADME, organism-based; design: dose 3 mg/kg, route intraperitoneal; settings: gerbillinae; method in brief: as §1
Gerbillinae [12] = assay: Antidepressant activity in gerbil assessed as decrease in immobility time at 0.1 mg/kg, ip administered for 30 mins prior to testing measured for 6 mins by forced swimming test relative to vehicle-treated control; format: functional, organism-based; design: dose 0.1 mg/kg
Gerbillinae [13] = assay: Antidepressant activity in gerbil assessed as decrease in immobility time at 0.3 to 3 mg/kg, ip administered for 30 mins prior to testing measured for 6 mins by forced swimming test; format: functional, organism-based
[14] = target: Sodium-dependent serotonin transporter (Homo sapiens, UniProt P31645); format: cell-based, HEK293
[15] = target: T4, Sodium-dependent dopamine transporter (Homo sapiens, UniProt Q01959); assay: Inhibition of DAT (unknown origin) at 10 uM; method in brief: as §3
[16] = target: T4, Sodium-dependent dopamine transporter; assay: Inhibition of DAT (unknown origin)
[17] = Ratio of drug level in brain to serum in gerbil at 10 mg/kg, ip after 36 mins; format: ADME, organism-based; design: dose 10 mg/kg, route intraperitoneal; settings: gerbillinae; method in brief: as §1
[18] = target: T5, Sodium-dependent noradrenaline transporter (Homo sapiens, UniProt P23975); assay: Inhibition of NET (unknown origin) at 10 uM; method in brief: as §3
[19] = target: T5, Sodium-dependent noradrenaline transporter; assay: Inhibition of NET (unknown origin)
[20] = target: 5-hydroxytryptamine receptor 2A (Homo sapiens, UniProt P28223); assay: Inhibition of 5HT2A receptor (unknown origin)
Homo sapiens = species on record: Homo sapiens; assay: Inhibition of Na+ channel (unknown origin) at 10 uM; method in brief: as §3
[21] = Drug uptake in gerbil brain at 10 mg/kg, ip after 36 mins; format: ADME, organism-based; design: dose 10 mg/kg, route intraperitoneal; settings: gerbillinae, read-out: Drug uptake; method in brief: as §2
[22] = Drug uptake in gerbil serum at 0.3 mg/kg, ip after 36 mins; format: ADME, organism-based; design: dose 0.3 mg/kg, route intraperitoneal; settings: gerbillinae, read-out: Drug uptake; method in brief: as §2
[23] = Ratio of drug level in brain to serum in gerbil at 0.1 mg/kg, ip after 36 mins; format: ADME, organism-based; design: dose 0.1 mg/kg, route intraperitoneal; settings: gerbillinae; method in brief: as §1
[24] = target: Histamine H2 receptor (Homo sapiens) (UniProt P25021); assay: Inhibition of histamine H2 receptor (unknown origin) at 10 uM; method in brief: as §3
[25] = target: T3, 5-hydroxytryptamine receptor 2B; assay: Inhibition of 5HT2B receptor (unknown origin)
[26] = target: T6, 5-hydroxytryptamine receptor 1A (Homo sapiens, UniProt P08908); assay: Inhibition of 5HT1A receptor (unknown origin)
T6 sequence (P08908 whole entry): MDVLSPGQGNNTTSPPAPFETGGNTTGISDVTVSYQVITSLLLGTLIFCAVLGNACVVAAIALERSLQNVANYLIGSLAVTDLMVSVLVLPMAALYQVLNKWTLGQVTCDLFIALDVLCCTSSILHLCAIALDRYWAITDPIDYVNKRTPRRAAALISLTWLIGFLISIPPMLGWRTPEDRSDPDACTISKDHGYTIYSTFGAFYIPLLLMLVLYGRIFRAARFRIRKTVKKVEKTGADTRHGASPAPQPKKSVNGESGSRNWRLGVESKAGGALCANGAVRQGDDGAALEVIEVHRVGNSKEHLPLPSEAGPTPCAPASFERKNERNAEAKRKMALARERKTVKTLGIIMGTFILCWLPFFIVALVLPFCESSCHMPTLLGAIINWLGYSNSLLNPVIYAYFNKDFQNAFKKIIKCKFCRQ

[27] = Drug uptake in gerbil brain at 0.1 mg/kg, ip after 36 mins; format: ADME, organism-based; design: dose 0.1 mg/kg, route intraperitoneal; settings: gerbillinae, read-out: Drug uptake; method in brief: as §2

T3 sequence (P41595 whole entry): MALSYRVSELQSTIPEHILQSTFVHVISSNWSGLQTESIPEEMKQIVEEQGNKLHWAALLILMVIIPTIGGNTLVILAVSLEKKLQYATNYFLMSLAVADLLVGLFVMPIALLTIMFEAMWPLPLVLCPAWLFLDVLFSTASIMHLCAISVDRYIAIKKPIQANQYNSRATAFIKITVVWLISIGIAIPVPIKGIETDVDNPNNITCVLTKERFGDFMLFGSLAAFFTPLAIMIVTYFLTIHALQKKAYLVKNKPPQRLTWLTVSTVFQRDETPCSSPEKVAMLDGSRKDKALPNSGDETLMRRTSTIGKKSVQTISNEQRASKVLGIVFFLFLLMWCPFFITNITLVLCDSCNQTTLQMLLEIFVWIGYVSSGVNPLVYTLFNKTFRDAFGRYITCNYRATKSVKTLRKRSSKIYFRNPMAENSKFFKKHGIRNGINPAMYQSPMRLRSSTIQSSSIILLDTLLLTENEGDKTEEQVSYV
T5 sequence (P23975 whole entry): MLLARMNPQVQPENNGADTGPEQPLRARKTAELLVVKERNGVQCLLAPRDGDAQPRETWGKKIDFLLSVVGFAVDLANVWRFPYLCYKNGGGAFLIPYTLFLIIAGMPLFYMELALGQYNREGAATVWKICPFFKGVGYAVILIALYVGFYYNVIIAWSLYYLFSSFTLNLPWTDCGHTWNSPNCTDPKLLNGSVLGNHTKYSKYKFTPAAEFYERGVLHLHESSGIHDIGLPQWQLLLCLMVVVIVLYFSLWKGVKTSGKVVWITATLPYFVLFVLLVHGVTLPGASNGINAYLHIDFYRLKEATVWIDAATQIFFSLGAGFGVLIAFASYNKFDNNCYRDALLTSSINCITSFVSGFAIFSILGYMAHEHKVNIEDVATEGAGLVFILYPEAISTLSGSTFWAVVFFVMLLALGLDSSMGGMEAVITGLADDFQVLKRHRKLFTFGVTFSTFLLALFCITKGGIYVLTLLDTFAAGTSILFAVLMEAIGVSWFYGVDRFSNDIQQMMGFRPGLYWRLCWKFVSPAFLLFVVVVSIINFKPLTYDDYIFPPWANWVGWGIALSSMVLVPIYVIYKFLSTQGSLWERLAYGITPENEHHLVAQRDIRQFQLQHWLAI
T4 sequence (Q01959 whole entry): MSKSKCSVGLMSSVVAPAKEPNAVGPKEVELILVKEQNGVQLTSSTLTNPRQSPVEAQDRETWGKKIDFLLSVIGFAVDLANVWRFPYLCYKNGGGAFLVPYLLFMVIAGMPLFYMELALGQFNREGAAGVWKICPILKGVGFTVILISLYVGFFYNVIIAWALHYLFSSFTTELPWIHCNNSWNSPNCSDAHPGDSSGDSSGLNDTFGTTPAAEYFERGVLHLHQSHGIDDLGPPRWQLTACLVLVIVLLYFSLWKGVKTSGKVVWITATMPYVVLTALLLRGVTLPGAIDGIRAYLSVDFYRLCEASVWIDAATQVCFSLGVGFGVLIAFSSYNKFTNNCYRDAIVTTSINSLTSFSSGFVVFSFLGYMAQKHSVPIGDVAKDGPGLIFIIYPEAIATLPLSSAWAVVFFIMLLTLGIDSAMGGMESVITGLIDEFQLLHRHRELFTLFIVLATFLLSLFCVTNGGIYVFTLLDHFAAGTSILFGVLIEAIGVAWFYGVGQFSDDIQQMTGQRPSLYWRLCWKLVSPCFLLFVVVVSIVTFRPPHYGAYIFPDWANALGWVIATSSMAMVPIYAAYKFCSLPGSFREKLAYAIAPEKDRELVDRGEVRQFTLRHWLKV
Chain of Histamine H1 receptor (Homo sapiens) (P35367 whole entry): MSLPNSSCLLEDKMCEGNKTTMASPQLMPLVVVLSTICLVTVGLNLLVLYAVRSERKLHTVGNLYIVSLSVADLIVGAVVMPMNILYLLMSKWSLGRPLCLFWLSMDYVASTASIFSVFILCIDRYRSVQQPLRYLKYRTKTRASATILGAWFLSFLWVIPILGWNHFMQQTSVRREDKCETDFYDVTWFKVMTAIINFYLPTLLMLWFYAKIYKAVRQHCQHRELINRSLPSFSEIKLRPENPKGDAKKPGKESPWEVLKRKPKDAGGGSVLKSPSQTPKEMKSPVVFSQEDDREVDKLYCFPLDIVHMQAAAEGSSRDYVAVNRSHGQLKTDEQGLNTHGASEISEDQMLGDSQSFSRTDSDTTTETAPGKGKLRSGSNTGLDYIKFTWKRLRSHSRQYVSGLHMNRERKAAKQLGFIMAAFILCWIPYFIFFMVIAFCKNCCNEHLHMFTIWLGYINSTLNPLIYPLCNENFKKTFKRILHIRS
Chain of Histamine H2 receptor (Homo sapiens) (P25021 whole entry): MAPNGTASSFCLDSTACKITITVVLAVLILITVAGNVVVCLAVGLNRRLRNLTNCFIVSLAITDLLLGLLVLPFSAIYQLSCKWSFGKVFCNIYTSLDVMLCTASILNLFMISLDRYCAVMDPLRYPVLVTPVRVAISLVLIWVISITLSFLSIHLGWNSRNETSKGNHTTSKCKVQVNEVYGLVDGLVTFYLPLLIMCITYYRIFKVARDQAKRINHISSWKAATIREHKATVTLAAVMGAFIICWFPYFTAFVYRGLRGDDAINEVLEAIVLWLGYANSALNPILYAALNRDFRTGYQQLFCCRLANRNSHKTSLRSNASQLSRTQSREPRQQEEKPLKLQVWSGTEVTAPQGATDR
Chain of 5-hydroxytryptamine receptor 2A (P28223 whole entry): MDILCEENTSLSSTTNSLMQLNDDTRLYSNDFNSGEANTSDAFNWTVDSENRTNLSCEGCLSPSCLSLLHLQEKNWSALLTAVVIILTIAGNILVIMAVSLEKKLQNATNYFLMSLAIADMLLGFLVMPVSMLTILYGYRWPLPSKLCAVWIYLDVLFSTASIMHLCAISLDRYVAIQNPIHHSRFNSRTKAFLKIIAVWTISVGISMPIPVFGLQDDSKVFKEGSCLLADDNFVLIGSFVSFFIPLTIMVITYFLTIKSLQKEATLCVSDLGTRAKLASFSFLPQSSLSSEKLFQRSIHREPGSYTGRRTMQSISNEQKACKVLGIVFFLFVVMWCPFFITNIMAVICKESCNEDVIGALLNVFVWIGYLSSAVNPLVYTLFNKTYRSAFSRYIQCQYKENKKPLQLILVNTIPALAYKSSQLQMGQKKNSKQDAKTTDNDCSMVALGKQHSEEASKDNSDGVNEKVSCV
Chain of Sodium-dependent serotonin transporter (P31645 whole entry): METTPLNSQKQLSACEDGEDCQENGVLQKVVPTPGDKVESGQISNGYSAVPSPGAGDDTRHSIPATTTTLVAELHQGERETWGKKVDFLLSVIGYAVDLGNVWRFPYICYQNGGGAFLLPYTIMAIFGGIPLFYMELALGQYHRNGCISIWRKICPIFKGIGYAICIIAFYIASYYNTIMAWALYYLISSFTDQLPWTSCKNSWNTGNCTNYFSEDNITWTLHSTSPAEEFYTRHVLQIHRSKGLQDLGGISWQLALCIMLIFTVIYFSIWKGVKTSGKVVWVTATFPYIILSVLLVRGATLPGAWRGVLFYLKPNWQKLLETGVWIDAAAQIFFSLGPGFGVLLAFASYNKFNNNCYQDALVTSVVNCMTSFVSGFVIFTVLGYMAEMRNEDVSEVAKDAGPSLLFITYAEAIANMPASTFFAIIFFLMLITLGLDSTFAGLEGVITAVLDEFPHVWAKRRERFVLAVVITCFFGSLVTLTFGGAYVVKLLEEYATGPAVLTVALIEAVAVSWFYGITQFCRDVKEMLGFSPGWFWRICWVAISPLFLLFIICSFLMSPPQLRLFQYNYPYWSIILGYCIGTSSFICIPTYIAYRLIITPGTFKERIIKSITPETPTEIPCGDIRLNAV

## FC(F)(F)c1cc(COCC2(c3ccccc3)CCNCC2)cc(C(F)(F)F)c1
Substance-K receptor
  IC50: > 1000 nM
[1]
  Kp at 0.6 h: 2.3
Gerbillinae [2]
  Activity: Non-toxic
[3]
  concentration at 0.6 h: 210 nM
[4]
  concentration at 0.6 h: 3.6 nM
[5]
  inhibition: Active
[6]
  IC50: > 1000 nM
[7]
  concentration at 0.6 h: 730 nM
[8]
  concentration at 0.6 h: 35 nM
[9]
  concentration at 0.6 h: 44 nM
[10]
  inhibition: Active
[11]
  Kp at 0.6 h: 4.2
Gerbillinae [12]
  Activity: inactive
Gerbillinae [13]
  Activity: Active
[14]
  IC50: 1 nM
[15]
  inhibition: Active
[16]
  IC50: > 1000 nM
[17]
  Kp at 0.6 h: 5.2
[18]
  inhibition: Active
[19]
  IC50: > 1000 nM
[20]
  IC50: > 1000 nM
Homo sapiens
  inhibition: Active
[21]
  concentration at 0.6 h: 4300 nM
[22]
  concentration at 0.6 h: 12 nM
[23]
  Kp at 0.6 h: 2.3
[24]
  inhibition: Active
[25]
  IC50: > 1000 nM
[26]
  IC50: > 1000 nM
[27]
  concentration at 0.6 h: 8.8 nM
